These results are taken from ChEMBL document CHEMBL1955787, “Design and synthesis of novel magnolol derivatives as potential antimicrobial and antiproliferative compounds” (Eur J Med Chem, 2012).

Experiment [1] relates to Staphylococcus aureus. The experiment is described as follows: Antibacterial activity against Staphylococcus aureus ATCC 29213 treated for 24 hrs followed by compound treated at 2 to 16 times MIC measured after 24 hrs by micro dilution method. The note with it: ATCC 29213, 24 h. The class given is functional.
The subject of experiment [2] is HL-60. The experiment is described as follows: Induction of apoptosis in human HL60 cells assessed as DNA discrete ladder pattern formation at 5 to 30 uM after 24 hrs using ethidium bromide staining by agarose gel electrophoresis analysis. The class given is functional, cell-based.
Experiment [3] concerns HL-60. The experiment is described as follows: Cell cycle arrest in human HL60 cells assessed as accumulation at sub-G1 phase at 10 uM after 6 hrs using propidium iodide staining by flow cytometry. It counts as functional. In a few lines: (§1)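 Time-course sub-G1 analysis of HL-60 cells exposed to 10 µM and sampled at 0, 6, 9, 18 and 24 h. Ethanol fixation, RNase A and propidium iodide staining as for the dose series, then flow cytometric DNA content at 488 nm excitation.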

The test system of experiment [4] is HL-60. Nature of the experiment: Cell cycle arrest in human HL60 cells assessed as accumulation at sub-G1 phase at 10 uM after 18 hrs using propidium iodide staining by flow cytometry. The class given is functional. In a few lines: as §1
In the next experiment the test system is PC-3. The experiment is described as follows: Antiproliferative activity against human PC3 cells after 48 hrs by sulforhodamine B assay. The class given is functional, cell-based. The settings on record: PC-3, 48 h. The gist of the method:
(§2)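 Sulforhodamine B assay following NCI guidelines. Log-phase cells seeded at 10^4 cells/well and allowed to attach for 24 h at 37 °C, 5% CO2. Exposed 48 h to 1:10 serial dilutions, four replicate wells per condition. Fixed with 50% cold TCA for 1 h at 4 °C, stained, dye dissolved in tris buffer, OD read at 540 nm. Blank-subtracted growth expressed relative to untreated (100%) and reported as IC50.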

Experiment [5] has as its system HL-60. The experiment is described as follows: Antiproliferative activity against human HL60 cells after 48 hrs by sulforhodamine B assay. It counts as functional, cell-based. The note with it: HL-60, 48 h. The gist of the method: as §2
The subject of experiment [6] is Staphylococcus aureus. The experiment is described as follows: Antibacterial activity against methicillin-resistant Staphylococcus aureus 15187 treated for 24 hrs followed by compound treated at 2 to 16 times MIC measured after 24 hrs by micro dilution method. The class given is functional. The settings on record: Staphylococcus aureus, 15187, 24 h. The gist of the method: (§3)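 MBC taken from the same 24 h microdilution plates (Mueller Hinton broth, final inoculum 5 × 10^6 CFU mL-1, 37 °C). […] Spots were incubated 24 h and colonies counted. MBC is the lowest concentration giving a 3 log drop from the starting inoculum.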

For experiment [7], the system named is Staphylococcus aureus. The experiment is described as follows: Antibacterial activity against Staphylococcus aureus ATCC 29213 after 24 hrs by micro dilution method. It counts as functional. The note with it: ATCC 29213, 24 h. In a few lines: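 Broth microdilution in Mueller Hinton broth. Inoculum from a 24 h culture in saline, set to 0.5 McFarland and diluted to a final 5 × 10^6 CFU mL-1. Two-fold serial dilutions, final 0.25–256 µg mL-1. Incubated 37 °C for 24 h and read visually. MIC is the lowest concentration with no turbidity.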

The next experiment relates to MOLT-4. The experiment is described as follows: Antiproliferative activity against human MOLT4 cells after 48 hrs by sulforhodamine B assay. The settings on record: MOLT-4, 48 h. It counts as functional, cell-based. In a few lines: as §2
The test system of experiment [8] is HL-60. Nature of the experiment: Cell cycle arrest in human HL60 cells assessed as accumulation at sub-G1 phase after 24 hrs using propidium iodide staining by flow cytometry. It counts as functional, cell-based. In a few lines: (§4)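 Cell-cycle (sub-G1) profiling of HL-60 cells at 1 × 10^6 per well, treated 24 h at 1, 10, 30 or 100 µM. Washed in ice-cold PBS, fixed in 70% ethanol at -20 °C for 30 min. Treated with RNase A (0.1 mg/mL) at 37 °C for 30 min, then propidium iodide (50 µg/mL) for 30 min on ice in the dark. Read with doublet discrimination and 488 nm excitation.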

The test system of experiment [9] is HL-60. The experiment is described as follows: Cell cycle arrest in human HL60 cells assessed as accumulation at sub-G1 phase at 1 uM after 24 hrs using propidium iodide staining by flow cytometry. It counts as functional. The gist of the method:
as §4

For experiment [10], the system named is HL-60. The experiment is described as follows: Cell cycle arrest in human HL60 cells assessed as accumulation at sub-G1 phase at 30 uM after 24 hrs using propidium iodide staining by flow cytometry. It counts as functional. The gist of the method:
as §4

Experiment [11] concerns HL-60. The experiment is described as follows: Cell cycle arrest in human HL60 cells assessed as accumulation at sub-G1 phase at 100 uM after 24 hrs using propidium iodide staining by flow cytometry. The class given is functional. In a few lines:
as §4

Experiment [12] relates to Enterococcus. The experiment is described as follows: Antibacterial activity against vancomycin-resistant Enterococcus treated for 24 hrs followed by compound treated at 2 to 16 times MIC measured after 24 hrs by micro dilution method. It counts as functional. In a few lines: as §3
In experiment [13] the test system is Staphylococcus aureus. The experiment is described as follows: Antibacterial activity against methicillin-resistant Staphylococcus aureus 15187 after 24 hrs by micro dilution method. The note with it: Staphylococcus aureus, 15187, 24 h. It counts as functional. In a few lines:
(§5)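 Broth microdilution in Mueller Hinton broth, two-fold serial dilutions, final 0.25 to 256 µg mL-1. Inoculum from 24 h culture in saline, set to 0.5 McFarland, diluted to a final 5 × 10^6 CFU mL-1. Plates held at 37 °C for 24 h and read by eye. MIC is the lowest concentration with no turbidity.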

Experiment [14] deals with HL-60. Nature of the experiment: Cell cycle arrest in human HL60 cells assessed as accumulation at sub-G1 phase at 10 uM after 9 hrs using propidium iodide staining by flow cytometry. It counts as functional. The gist of the method: as §1
The test system of a further experiment is Aspergillus fumigatus. The experiment is described as follows: Antifungal activity against Aspergillus fumigatus LSI-II. The class given is functional.
Experiment [15] concerns Enterococcus. The experiment is described as follows: Antibacterial activity against vancomycin-resistant Enterococcus after 24 hrs by micro dilution method. It counts as functional. In a few lines:
as §5

In experiment [16] the test system is HL-60. Nature of the experiment: Cell cycle arrest in human HL60 cells assessed as accumulation at sub-G1 phase at 10 uM after 3 hrs using propidium iodide staining by flow cytometry. It counts as functional.
The subject of another experiment is Candida albicans. The experiment is described as follows: Antifungal activity against Candida albicans ATCC 90028. It counts as functional.
The test system of experiment [17] is HL-60. Nature of the experiment: Cell cycle arrest in human HL60 cells assessed as accumulation at sub-G1 phase at 10 uM after 24 hrs using propidium iodide staining by flow cytometry. The class given is functional. The gist of the method: as §1

≈ marks a conversion by molar mass, not a printed value. Calls of active or inactive are those of the source. The calls are words filed in the database; no cut-off is given here.

As for `CCCCc1cc(I)c(O)c(-c2cc(CCCC)cc(I)c2O)c1`, the MBC in the experiment with Staphylococcus aureus [1] was found to be 4 µg/mL (≈ 7.27 µM); in the experiment on Staphylococcus aureus [6] it was 4 µg/mL (≈ 7.27 µM); against Enterococcus [12], 8 µg/mL (≈ 14.5 µM). Further, the outcome with HL-60 [2] was Active. The Activity in the experiment on HL-60 [3] is 21%; in the experiment with HL-60 [4] it was 44%; with HL-60 [8] it was “Dose-dependent effect”; in the experiment with HL-60 [9], 12%; with HL-60 [10], 67%; in the experiment with HL-60 [11], 78%. Besides, the figures for the Activity in the experiment with HL-60 [14], with HL-60 [16] and in the experiment on HL-60 [17] were 33%, 14% and 52%, respectively. Moreover, the IC50 in the experiment with PC-3 stood at 2 µM; in the experiment with HL-60 [5], 2 µM; with MOLT-4, 10 µM. Further, the MIC in the experiment on Staphylococcus aureus [7], against Staphylococcus aureus [13] and with Enterococcus [15] was 4 µg/mL (≈ 7.27 µM) each time. Besides, the MIC entry in the experiment on Aspergillus fumigatus and with Candida albicans was “inactive” throughout.
Take `C=CCc1cc(O)c(O)c(-c2cc(CC=C)cc(OC)c2O)c1`: the figures for the MBC with Staphylococcus aureus [1], against Staphylococcus aureus [6] and in the experiment on Enterococcus [12] were 16 µg/mL (≈ 51.2 µM), 64 µg/mL (≈ 205 µM) and 128 µg/mL (≈ 410 µM), respectively. In addition, the 50% inhibitory concentration (IC50) in the experiment on PC-3, in the experiment on HL-60 [5] and in the experiment with MOLT-4 was greater than 100 µM each time. Also, the MIC in the experiment with Staphylococcus aureus [7] turned out to be 16 µg/mL (≈ 51.2 µM); against Staphylococcus aureus [13], 16 µg/mL (≈ 51.2 µM); in the experiment on Enterococcus [15], 32 µg/mL (≈ 102 µM). The MIC entry with Aspergillus fumigatus and in the experiment on Candida albicans was “inactive” each time.
For `CCCCc1cc(Br)c(O)c(-c2cc(CCCC)cc(Br)c2O)c1`, the minimal bactericidal concentration (MBC) in the experiment with Staphylococcus aureus [1] stood at 8 µg/mL (≈ 17.5 µM); against Staphylococcus aureus [6], 8 µg/mL (≈ 17.5 µM); in the experiment on Enterococcus [12], 16 µg/mL (≈ 35.1 µM). Further, the 50% inhibitory concentration (IC50) in the experiment with PC-3, with HL-60 [5] and in the experiment on MOLT-4 was greater than 100 µM throughout. Also, the minimum inhibitory concentration (MIC) against Staphylococcus aureus [7], against Staphylococcus aureus [13] and in the experiment on Enterococcus [15] was 8 µg/mL (≈ 17.5 µM) in each case. Besides, the MIC entry in the experiment with Aspergillus fumigatus and with Candida albicans was “inactive” each time.
